From ChEMBL document CHEMBL3826882, “Discovery of 1-((2R,4aR,6R,7R,7aR)-2-Isopropoxy-2-oxidodihydro-4H,6H-spiro[furo[3,2-d][1,3,2]dioxaphosphinine-7,2'-oxetan]-6-yl)pyrimidine-2,4(1H,3H)-dione (JNJ-54257099), a 3'-5'-Cyclic Phosphate Ester Prodrug of 2'-Deoxy-2'-Spirooxetane Uridine Triphosphate Useful for HCV Inhibition” (J Med Chem, 2016) come the findings set out here.

Data set [1] deals with Hepatocyte. The data set can be described thus: Prodrug conversion in rat primary hepatocytes assessed as 2'-deoxy-2'-spirooxetane uridine triphosphate level per million cells at 2 uM after 24 hrs using radiolabelled compound by LC-MS/MS analysis. The format is ADME, cell-based. The essentials: (§1)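 Study A: fresh primary hepatocyte cultures from mouse, rat, dog and human incubated with tritiated prodrug at 2 or 62.5 µM for 4 or 24 h. Triphosphate in cell lysates reported as pmol/million hepatocytes. Duplicate or single measurements.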

Data set [2] concerns Hepatocyte. The data set can be described thus: Prodrug conversion in rat primary hepatocytes assessed as 2'-deoxy-2'-spirooxetane uridine triphosphate level per million cells at 62.5 uM after 4 hrs using radiolabelled compound by LC-MS/MS analysis. The class given is ADME, cell-based. The essentials: as §1
Data set [3] has as its system Hepatocyte. The data set can be described thus: Prodrug conversion in human primary hepatocytes assessed as 2'-deoxy-2'-spirooxetane uridine triphosphate level per million cells at 2 uM after 24 hrs using radiolabelled compound by LC-MS/MS analysis. The format is ADME, cell-based. The essentials:
as §1

The test system of data set [4] is Hepatocyte. The data set can be described thus: Stability in mouse primary hepatocyte supernatant assessed as parent compound level at 2 uM after 4 to 24 hrs using radiolabeled compound by HPLC analysis. The class given is ADME, cell-based. The settings on record: hepatocytes.
The nature of data set [5]: Stability in dog primary hepatocyte supernatant assessed as parent compound level at 2 uM after 4 to 24 hrs using radiolabeled compound by HPLC analysis. The class given is ADME, cell-based, Canis lupus familiaris. As to conditions: hepatocytes; call rule not given here. The essentials: (§2)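 Fresh primary hepatocyte cultures incubated with tritiated prodrug (5'-[3H]) at 2 and 62.5 µM for 4 and 24 h. Supernatants taken after protein precipitation and profiled by HPLC with radioactivity detection. Cell lysates profiled for metabolites by radio-LC. Cyclic monophosphate also measured by LC/MS/MS.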

For data set [6], the system named is Hepatocyte. Description: Stability in human primary hepatocyte supernatant assessed as parent compound level at 2 uM after 4 to 24 hrs using radiolabeled compound by HPLC analysis. As to conditions: hepatocytes. The class given is ADME, cell-based.
Data set [7] deals with Hepatocyte. Description: Drug metabolism in rat primary hepatocyte supernatant assessed as 1-((4R,5R,7R,8R)-8-hydroxy-7-(hydroxymethyl)-1,6-dioxaspiro[3.4]octan-5-yl)pyrimidine-2,4(1H,3H)-dione formation at 2 to 62.5 uM after 4 to 24 hrs using radiolabeled compound by HPLC analysis. The class given is ADME, cell-based. As to conditions: hepatocytes. Summed up:
as §2

The test system of data set [8] is Hepatocyte. Description: Drug metabolism in rat primary hepatocytes assessed as 1-[(4aR,6R,7R,7aR)-2-hydroxy-2-oxidodihydro-4H-spiro[furo[3,2-d][1,3,2]dioxaphosphinine-7,2'-oxetan]-6-yl]pyrimidine-2,4(1H,3H)-dione formation at 2 to 62.5 uM after 24 hrs using radiolabelled compound by LC-MS/MS analysis. The class given is ADME, cell-based. Summed up:
as §2

For data set [9], the system named is Hepatocyte. The data set can be described thus: Drug metabolism in rat primary hepatocytes assessed as ((4R,5R,7R,8R)-5-(2,4-dioxo-3,4-dihydropyrimidin-1(2H)-yl)-8-hydroxy-1,6-dioxaspiro[3.4]octan-7-yl)methyl dihydrogen phosphate formation at 2 to 62.5 uM after 24 hrs using radiolabeled compound by LC-MS/MS analysis. The format is ADME, cell-based. Summed up:
as §2

A short description of data set [10]: Drug metabolism in dog primary hepatocytes assessed as ((4R,5R,7R,8R)-5-(2,4-dioxo-3,4-dihydropyrimidin-1(2H)-yl)-8-hydroxy-1,6-dioxaspiro[3.4]octan-7-yl)methyl dihydrogen phosphate formation at 2 to 62.5 uM after 4 hrs using radiolabeled compound by LC-MS/MS analysis. The format is ADME, cell-based, Canis lupus familiaris, Hepatocyte. Summed up:
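Study A: primary cultured hepatocytes (mouse, rat, dog, human) incubated with 2 or 62.5 µM 5'-[3H]-labelled prodrug for 4 and 24 h. Cell lysates were analysed for triphosphate. Supernatants were protein-precipitated and profiled by HPLC with radioactivity detection. Cyclic monophosphate was also assessed by LC/MS/MS.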

A further data set relates to Hepatitis C virus. Description: Antiviral activity against HCV genotype 1b infected in human HuH7 cells assessed as inhibition of viral replication after 3 days by luciferase reporter gene assay. The format is functional, organism-based, Hepacivirus hominis. The settings on record: Huh-7, 72 h. The essentials:
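HCV 1b subgenomic luciferase replicon (Huh7-luc, clone ET, adaptive mutations E1202G, T1280I, K1846T). 2,500 cells were incubated with compound over a 9-point, 1/4 dilution series for 3 days. Replication was read as luciferase activity.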

Data set [11] has as its system Hepatocyte. Description: Prodrug conversion in mouse primary hepatocytes assessed as 2'-deoxy-2'-spirooxetane uridine triphosphate formation measured at 8 hrs by LC-MS/MS analysis. The class given is ADME, cell-based. The essentials: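 Hepatocyte primary cultures followed over time for triphosphate formation in cell lysates: rat and mouse up to 24 h, human up to 96 h.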

For data set [12], the system named is Hepatocyte. The data set can be described thus: Prodrug conversion in human hepatocytes assessed as 2'-deoxy-2'-spirooxetane uridine triphosphate formation in presence of CYP3A4 inhibitor ritonavir by LC-MS/MS analysis. The format is ADME, cell-based.
Data set [13] relates to Hepatocyte. The data set can be described thus: Drug level in human hepatocytes in presence of CYP3A4 inhibitor ketoconazole by LC-MS/MS analysis. The class given is ADME, cell-based.
Data set [14] has as its system Hepatocyte. Description: Drug metabolism in human hepatocytes assessed as ((4R,5R,7R,8R)-5-(2,4-dioxo-3,4-dihydropyrimidin-1(2H)-yl)-8-hydroxy-1,6-dioxaspiro[3.4]octan-7-yl)methyl dihydrogen phosphate formation in presence of pan-PDE inhibitor ibudilast by LC-MS/MS analysis. The class given is ADME, cell-based.
Data set [15] is described as follows: Half life in mouse plasma at 50 mg/kg, po. The class given is ADME, organism-based. The essentials:
(§3)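 Single oral dose of 50 mg/kg in 20% HP-β-cyclodextrin. Prodrug and triphosphate measured in plasma and liver over time (tlast 6–30 h). Half-life, Cmax, tmax and AUC0-last derived; liver/plasma ratio taken from AUC0-last. Prodrug data pooled from two independent studies.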

Data set [16] is described as follows: Cmax in mouse liver at 50 mg/kg, po. The class given is ADME, organism-based. Also on record: dose 50 mg/kg, route oral.
The nature of data set [17]: Tmax in mouse liver at 50 mg/kg, po. The class given is ADME, organism-based. The essentials: (§4)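 Single oral dose of 50 mg/kg formulated in 20% HP-β-cyclodextrin. Prodrug and its triphosphate were measured in plasma and liver (ng/mL or ng/g) over time, and Cmax, tmax, AUC, tlast and t1/2 were derived. For some analytes, data from two independent studies are reported.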

In data set [18] the test system is Liver. Description: Tlast in mouse liver at 50 mg/kg, po. The format is ADME, organism-based. As to conditions: in vivo. The essentials: as §4
Data set [19] deals with Liver. The data set can be described thus: AUC (0 to last) in mouse liver assessed as 2'-deoxy-2'-spirooxetane uridine triphosphate at 50 mg/kg, po. The class given is ADME, organism-based. As to conditions: in vivo. The essentials: (§5)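 Oral dose 50 mg/kg, formulated in 20% HP-β-cyclodextrin. Prodrug and triphosphate were measured in plasma and liver (ng/mL or ng/g). Parameters derived were Cmax, tmax, AUC0-last, AUC0-inf and t1/2. Some prodrug data come from two independent studies.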

The test system of another data set is Plasma. Description: Tlast in rat plasma at 50 mg/kg, po. The class given is ADME, organism-based. As to conditions: in vivo. The essentials:
as §4

A short description of data set [20]: Half life in rat plasma at 50 mg/kg, po. The class given is ADME, organism-based. The essentials:
as §3

The nature of data set [21]: Cmax in rat liver at 50 mg/kg, po. The format is ADME, organism-based. Also on record: dose 50 mg/kg, route oral.
Data set [22] is described as follows: Tmax in rat liver at 50 mg/kg, po. The format is ADME, organism-based. The essentials:
as §4

The subject of data set [23] is Liver. Description: AUC (0 to last) in rat liver at 50 mg/kg, po. The format is ADME, organism-based. The settings on record: in vivo. The essentials: as §5
Data set [24] relates to Liver. The data set can be described thus: AUC (0 to last) in rat liver assessed as 2'-deoxy-2'-spirooxetane uridine triphosphate at 50 mg/kg, po. The format is ADME, organism-based. The settings on record: in vivo. Summed up: as §5
Data set [25] relates to Liver. Description: AUC (0 to infinity) in rat liver assessed as 2'-deoxy-2'-spirooxetane uridine triphosphate at 50 mg/kg, po. The settings on record: in vivo. Also on record: dose 50 mg/kg, time infinity, route oral. The class given is ADME, organism-based. The essentials: as §5

Structures are written as SMILES.

Consider `[3H]C1O[P@](=O)(OC(C)C)O[C@@H]2[C@@H]1O[C@@H](n1ccc(=O)[nH]c1=O)[C@@]21CCO1` (some centres not stated), for which the Drug metabolism with Hepatocyte [1] is given as 0.027 pmol; in the data set with Hepatocyte [2], 0.45 pmol; in the data set with Hepatocyte [3], 0.025 pmol; in the data set with Hepatocyte [7] it was “metabolite_detected”; with Hepatocyte [8], “metabolite_detected”; with Hepatocyte [9], “metabolite_detected”. Also, the Drug metabolism result in data set [10] was “metabolite_detected”. Further, the Stability result (in the data set with Hepatocyte [4]; in [5]; with Hepatocyte [6]) was “Stable” throughout.
Take `CC(C)O[P@@]1(=O)OC[C@H]2O[C@@H](n3ccc(=O)[nH]c3=O)[C@@]3(CCO3)[C@@H]2O1`: in the data set on Hepatitis C virus, the EC50 (commonly the midpoint of the concentration-response curve) was above 100 µM. Further, the Drug metabolism entry in the data set on Hepatocyte [11] is given as “metabolite_detected”; with Hepatocyte [12], “metabolite_notdetected”; in the data set with Hepatocyte [14], “metabolite_detected”. Further, the Drug uptake entry with Hepatocyte [13] was “Active”. In addition, the half-life (usually the time in which the quantity being followed falls by half) is 4.4 h in data set [15] and 4.8 h in data set [20]. For the same compound, the values for the Cmax in [16] and in data set [21] were 701 ng/g and 944 ng/g, respectively. Further, the Tmax in data set [17] and in [22] was 1 h each time. For the same compound, the Tlast with Liver [18] is 6 h; with Plasma, 30 h. Moreover, the results for the AUClast in the data set with Liver [19], in the data set with Liver [23] and in the data set on Liver [24] were 126982 ng·h/g, 2489 ng·h/g and 719469 ng·h/g, respectively. For the same compound, in the data set on Liver [25], the AUC came out at 758393 ng·h/g.
